# Results pooled from the literature.
# Protocols differ between the studies behind these lines.
# Organism: Klebsiella pneumoniae
Structure (SMILES),assay,test system,setting,endpoint,value
CNC(C)C1CCC(N)C(OC2C(N)CC(N)C(OC3OCC(C)(O)C(NC)C3O)C2O)O1 (centres unmarked),"microbial growth, broth dilution",ATCC700603,,MIC,0.31 µM
Cc1ccc(-n2cc(COC3=CC(=O)c4ccccc4C3=O)nn2)cc1,"microbial growth, broth dilution",ATCC700603,,IC50,220 µg/mL
N#CC(=Cc1ccccc1O)C1=NC(=O)C(=Cc2cn(-c3ccccc3)nc2-c2ccccc2)S1,"microbial growth, well diffusion",,100000 µg/mL,inhibition zone,26 mm
COc1cc(Cc2cnc(N)nc2N)cc(OC)c1OC,"microbial growth, broth dilution",ATCC700603,,MIC,20 µM
O=C1C=C(O)C(=O)c2ccccc21,"microbial growth, broth dilution",ATCC700603,,IC50,123 µg/mL
NC[C@H]1O[C@H](O[C@H]2[C@H](O)[C@@H](O[C@H]3O[C@H](CO)[C@@H](O)[C@H](N)[C@H]3O)[C@H](N)C[C@@H]2N)[C@H](N)C[C@@H]1O,"microbial growth, broth dilution",ATCC700603,,MIC,1.3 µM
CCOC(=O)c1c(N)csc1-c1cn(-c2ccccc2)nc1-c1ccc(C)cc1,"microbial growth, well diffusion",,100000 µg/mL,inhibition zone,27 mm
O=C(O)c1cn(C2CC2)c2cc(N3CCNCC3)c(F)cc2c1=O,"microbial growth, disc diffusion",,"100 µg/mL, 24 h",inhibition zone,17 mm
CCCCS(=O)(=O)Oc1cccc2cccnc12,"microbial growth, broth dilution",ATCC700603,,IC50,171 µg/mL
Cc1c(CN(C)C(=O)/C=C/c2cnc3c(c2)CC(CCN)C(=O)N3)oc2ccccc12.Cl (centres unmarked),"microbial growth, broth dilution",BAA2470,,MIC,4 µg/mL
Cc1ccc(-c2nn(-c3ccccc3)cc2C=C(C#N)C2=NC(=O)CS2)cc1,"microbial growth, well diffusion",,100000 µg/mL,inhibition zone,21 mm
Cc1ccc(C(C)C)cc1OS(=O)(=O)c1cccs1,"microbial growth, broth dilution",ATCC700603,,IC50,163 µg/mL
O=C(O)c1cn(C2CC2)c2cc(N3CCNCC3)c(F)cc2c1=O,"microbial killing, broth dilution",,,MBC,0.5 µg/mL
CN[C@H](CC(C)C)C(=O)N[C@H]1C(=O)N[C@@H](CC(N)=O)C(=O)N[C@H]2C(=O)N[C@H]3C(=O)N[C@H](C(=O)N[C@H](C(=O)O)c4cc(O)cc(O)c4-c4cc3ccc4O)[C@H](O)c3ccc(c(Cl)c3)Oc3cc2cc(c3O[C@@H]2O[C@H](CO)[C@@H](O)[C@H](O)[C@H]2O[C@H]2C[C@](C)(N)[C@H](O)[C@H](C)O2)Oc2ccc(cc2Cl)[C@H]1O,"microbial killing, broth dilution",ATCC43816,,MBC,> 128 µM
Cc1ccc(C(C)C)cc1OCc1cn(-c2ccc(C(=O)O)cc2)nn1,"microbial growth, broth dilution",ATCC700603,,IC50,261 µg/mL
CCn1cc(C(=O)O)c(=O)c2ccc(C)nc21,"microbial growth, broth dilution",ATCC700603,,MIC,80 µM
N#CC(=Cc1ccc([N+](=O)[O-])cc1)C1=NC(=O)C(=Cc2cn(-c3ccccc3)nc2-c2ccccc2)S1,"microbial growth, well diffusion",,100000 µg/mL,inhibition zone,22 mm
